# Test results from ChEMBL document CHEMBL3351568, “2-Aminobenzoxazole ligands of the hepatitis C virus internal ribosome entry site” (Bioorg Med Chem Lett, 2014).
# Target: Internal ribosome entry site (IRES)
# Test: Binding affinity to HCV cyanine dye-labeled IRES subdomain 2a RNA by FRET assay in presence of tRNA
# Parameters: species or system Hepacivirus hominis
# In short: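 IRES subdomain IIa RNA target binding by FRET, following a previously described method. Compounds were titrated in triplicate experiments, and the data were averaged. EC50 came from fitting a single-site binding dose-response curve to the averaged data.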
row,SMILES,EC50
1,Nc1ccc2nc(NCCN3CCCCC3)oc2c1,88 µM
2,CN(C)CCCNc1ccc2nc(NCCCN(C)C)oc2c1,63 µM
3,CN(C)CCCNc1nc2cc(N)ccc2o1,52 µM
4,CN(C)CCN(C)Cc1cccc2nc(N)oc12,190 µM
5,CN(C)CCCNc1nc2ccc(N)cc2o1,120 µM
6,Nc1ccc2nc(NCCCN3CCOCC3)oc2c1,43 µM
7,CN(C)CCCNc1nc2cccc(N)c2o1,31 µM
8,CN(CCC(=O)N(C)C)Cc1cccc2nc(N)oc12,600 µM
9,CN(C)CCCNc1nc2ccccc2o1,110 µM
10,Nc1ccc2nc(NCCCN3CCCCC3)oc2c1,47 µM

# The remaining lines, values ahead:
row,EC50,SMILES
1,90 µM,Nc1nc2ccc(Nc3ccccc3)cc2o1
2,500 µM,CN(C)CCNc1nc2ccc(N)cc2o1
3,25 µM,CN(C)CCCNc1ccc2nc(N)oc2c1
4,27 µM,Nc1nc2ccc(NCc3ccccc3)cc2o1
